pIC50: −log10 of the molar value. Active and inactive are the calls of the source. The calls are words filed in the database; no cut-off is given here.
Tests used:
[1] = molecular target: CDK6/cyclin D2 (Homo sapiens, UniProt P30279+Q00534); test: Inhibition of GST-tagged human CDK6/Cyclin D2 expressed in baculovirus infected Sf9 cells using retinoblastoma protein in presence of ATP
In short: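 Cdk holoenzymes (Cdk with GST-cyclin or activator), expressed in Sf9 insect cells and purified on glutathione-Sepharose, were combined 1:1. Radiometric reactions used [33P]ATP with GST-pRb(152), the C-terminal 152-residue pRb fragment, as substrate. Label was quantified by phosphorimager. Ten inhibitor concentrations from 0 to 100 μM were run in duplicate across three independent experiments. IC50 came from plotting percent incorporation relative to the no-inhibitor reaction against concentration.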

[2] = system: HCT-116; test: Induction of cell cycle arrest in human HCT-116 cells assessed as number of cells at G0/G1 phase at 5 uM after 24 hrs in presence of 10% serum by flow cytometry analysis (reference value: 49.5%); format: functional
In short: (§1)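 HCT116 cells in McCoy's 5A were serum-starved 72 h in 0.1% serum, then released for 24 h into 10% serum with or without compound. They were fixed in 70% ethanol, RNase-treated (3 mg/mL, 30 min, 37 °C) and stained with 50 μg/mL propidium iodide. Flow cytometry on FL-2 area with doublet gating gave the percentages in sub-G1, G0/G1, S and G2/M.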

[3] = system: HCT-116; test: Induction of cell cycle arrest in human HCT-116 cells assessed as number of cells at S phase at 5 uM after 24 hrs in presence of 10% serum by flow cytometry analysis (reference value: 36.3%); format: functional; in short: as §1
[4] = system: HCT-116; test: Induction of cell cycle arrest in human HCT-116 cells assessed as number of cells at G0/G1 phase at 10 uM after 24 hrs in presence of 10% serum by flow cytometry analysis (reference value: 49.5%); format: functional; in short: as §1
[5] = system: HCT-116; test: Induction of cell cycle arrest in human HCT-116 cells assessed as number of cells at S phase at 10 uM after 24 hrs in presence of 10% serum by flow cytometry analysis (reference value: 36.3%); format: functional; in short: as §1
[6] = system: MRC5; test: Induction of cell cycle arrest in human MRC5 cells assessed as number of cells at G0/G1 phase at 5 uM after 24 hrs in presence of 10% serum by flow cytometry analysis (reference value: 64.1%); format: functional
[7] = system: MRC5; test: Induction of cell cycle arrest in human MRC5 cells assessed as number of cells at SubG1 phase at 5 uM after 24 hrs in presence of 10% serum by flow cytometry analysis (reference value: 4.9%); format: functional
[8] = system: MRC5; test: Induction of cell cycle arrest in human MRC5 cells assessed as number of cells at S phase at 10 uM after 24 hrs in presence of 10% serum by flow cytometry analysis (reference value: 16.1%); format: functional
[9] = system: U2OS; test: Induction of cell cycle arrest in human U2OS cells assessed as percentage of cells at S phase, cells were released from quinidine block prior to compound addition at 10 uM after 24 hrs by flow cytometry analysis (reference value: 21.39%); format: functional
[10] = system: U2OS; test: Induction of cell cycle arrest in human U2OS cells assessed as percentage of cells at G0/G1 phase, cells were released from mimosine block prior to compound addition at 10 uM after 16 hrs by flow cytometry analysis (reference value: 17.2%); format: functional
[11] = system: U2OS; test: Induction of cell cycle arrest in human U2OS cells assessed as percentage of cells at G0/G1 phase, cells were released from mimosine block prior to compound addition at 10 uM after 38 hrs by flow cytometry analysis (reference value: 39.6%); format: functional
[12] = system: U2OS; test: Induction of cell cycle arrest in human U2OS cells assessed as percentage of cells at G2/M phase, cells were released from mimosine block prior to compound addition at 5 uM after 38 hrs by flow cytometry analysis (reference value: 32.3%); format: functional
[13] = system: U2OS; test: Induction of cell cycle arrest in human U2OS cells assessed as percentage of cells at G2/M phase, cells were released from mimosine block prior to compound addition at 10 uM after 38 hrs by flow cytometry analysis (reference value: 32.3%); format: functional
[14] = system: U2OS; test: Induction of cell cycle arrest in human U2OS cells assessed as percentage of cells at SubG1 phase, cells were released from mimosine block prior to compound addition at 10 uM after 16 hrs by flow cytometry analysis (reference value: 2.2%); format: functional
[15] = system: U2OS; test: Induction of cell cycle arrest in human U2OS cells assessed as percentage of cells at SubG1 phase, cells were released from mimosine block prior to compound addition at 5 uM after 38 hrs by flow cytometry analysis (reference value: 5%); format: functional
[16] = system: NIH3T3; test: Induction of cell cycle arrest in mouse NIH3T3 cells expressing pRb assessed as percentage of cells at G0/G1 phase at 5 uM after 24 hrs by flow cytometry analysis (reference value: 44.7%); format: functional
[17] = system: NIH3T3; test: Induction of cell cycle arrest in mouse NIH3T3 cells expressing pRb assessed as percentage of cells at S phase at 10 uM after 24 hrs by flow cytometry analysis (reference value: 12.2%); format: functional
[18] = system: NIH3T3; test: Induction of cell cycle arrest in mouse NIH3T3 cells expressing pRb-negative assessed as percentage of cells at G0/G1 phase at 5 uM after 24 hrs by flow cytometry analysis (reference value: 43.5%); format: functional
[19] = system: U2OS; test: Induction of cell cycle arrest in human U2OS cells expressing pRb assessed as percentage of cells at G0/G1 phase at 10 uM after 24 hrs by flow cytometry analysis (reference value: 49.8%); format: functional
[20] = system: U2OS; test: Induction of cell cycle arrest in human U2OS cells expressing pRb negative assessed as percentage of cells at G0/G1 phase at 10 uM after 24 hrs by flow cytometry analysis (reference value: 42.5%); format: functional
[21] = system: U2OS; test: Induction of cell cycle arrest in human U2OS cells expressing pRb negative assessed as percentage of cells at S phase at 10 uM after 24 hrs by flow cytometry analysis (reference value: 30.3%); format: functional
[22] = system: HCT-116; test: Antitumor activity against human HCT-116 cells xenografted in nude mouse assessed as decrease tumor volume at 30 mg/kg, ip administered every 12 hrs measured after 29 days; format: functional, organism-based; conditions: time 29.0 day
In short: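 Female BALB/c nu/nu mice (19–21 g), 8 per group, injected s.c. with 0.1 mL HCT116 suspension (1 × 10^7 viable cells/mL in Hanks' buffer). Treatment started at about 100 mm3 (day 20). Dosing i.p. in 5% DMSO/0.05% Tween 80/95% saline at 10 mL/kg for 29 days; vehicle controls. Caliper volumes taken blinded every 2–4 days as length × width² × π/6. Dunnett ANOVA; growth rate compared as log-volume slopes.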

[23] = molecular target: Hepatocyte growth factor receptor (Homo sapiens, UniProt P08581); test: Inhibition of GST-tagged human c-met expressed in baculovirus infected Sf9 cells using tyrosine-containing peptide substrate in presence of ATP
[24] = molecular target: Insulin-like growth factor 1 receptor (Homo sapiens, UniProt P08069); test: Inhibition of GST-tagged human IGF-1R expressed in baculovirus infected Sf9 cells using tyrosine-containing peptide substrate in presence of ATP
Sequence of Insulin-like growth factor 1 receptor (P08069 31-736 limits assumed): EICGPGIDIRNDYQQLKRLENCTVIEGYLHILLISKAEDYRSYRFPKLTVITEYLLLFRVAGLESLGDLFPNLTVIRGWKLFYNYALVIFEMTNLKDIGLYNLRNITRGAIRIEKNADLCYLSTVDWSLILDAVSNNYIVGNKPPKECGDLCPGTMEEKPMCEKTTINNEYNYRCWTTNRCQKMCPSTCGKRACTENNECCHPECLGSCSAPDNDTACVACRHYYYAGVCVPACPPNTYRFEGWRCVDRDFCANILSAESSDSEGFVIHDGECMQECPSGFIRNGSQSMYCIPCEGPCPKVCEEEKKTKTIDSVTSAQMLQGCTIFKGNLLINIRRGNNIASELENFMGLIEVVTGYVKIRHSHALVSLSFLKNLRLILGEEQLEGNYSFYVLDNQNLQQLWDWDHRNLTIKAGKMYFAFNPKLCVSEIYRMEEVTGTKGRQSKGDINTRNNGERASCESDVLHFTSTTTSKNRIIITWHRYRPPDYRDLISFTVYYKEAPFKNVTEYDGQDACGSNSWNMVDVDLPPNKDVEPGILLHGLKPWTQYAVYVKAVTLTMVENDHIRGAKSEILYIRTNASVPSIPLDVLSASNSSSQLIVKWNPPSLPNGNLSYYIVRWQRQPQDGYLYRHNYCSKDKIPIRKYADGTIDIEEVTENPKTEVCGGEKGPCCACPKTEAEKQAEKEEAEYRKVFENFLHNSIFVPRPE
Sequence of Insulin-like growth factor 1 receptor (P08069 741-1367 limits assumed): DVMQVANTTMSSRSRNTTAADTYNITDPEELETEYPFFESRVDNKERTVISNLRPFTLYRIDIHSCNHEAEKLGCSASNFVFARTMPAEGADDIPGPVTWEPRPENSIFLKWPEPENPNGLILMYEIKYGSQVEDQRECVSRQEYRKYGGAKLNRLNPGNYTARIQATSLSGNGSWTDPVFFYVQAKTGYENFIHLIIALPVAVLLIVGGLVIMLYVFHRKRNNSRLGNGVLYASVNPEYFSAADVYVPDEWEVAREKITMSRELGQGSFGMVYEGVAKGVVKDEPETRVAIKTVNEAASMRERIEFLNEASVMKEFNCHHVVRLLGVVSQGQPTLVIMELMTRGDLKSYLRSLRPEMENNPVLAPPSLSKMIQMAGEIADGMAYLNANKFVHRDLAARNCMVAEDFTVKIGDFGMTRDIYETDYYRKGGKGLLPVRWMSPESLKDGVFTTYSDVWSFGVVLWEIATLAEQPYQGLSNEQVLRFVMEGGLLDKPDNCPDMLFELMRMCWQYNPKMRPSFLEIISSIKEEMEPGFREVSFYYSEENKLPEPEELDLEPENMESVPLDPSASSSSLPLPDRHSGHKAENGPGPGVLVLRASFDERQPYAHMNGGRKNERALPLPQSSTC

Sequence of Hepatocyte growth factor receptor (P08581 whole entry): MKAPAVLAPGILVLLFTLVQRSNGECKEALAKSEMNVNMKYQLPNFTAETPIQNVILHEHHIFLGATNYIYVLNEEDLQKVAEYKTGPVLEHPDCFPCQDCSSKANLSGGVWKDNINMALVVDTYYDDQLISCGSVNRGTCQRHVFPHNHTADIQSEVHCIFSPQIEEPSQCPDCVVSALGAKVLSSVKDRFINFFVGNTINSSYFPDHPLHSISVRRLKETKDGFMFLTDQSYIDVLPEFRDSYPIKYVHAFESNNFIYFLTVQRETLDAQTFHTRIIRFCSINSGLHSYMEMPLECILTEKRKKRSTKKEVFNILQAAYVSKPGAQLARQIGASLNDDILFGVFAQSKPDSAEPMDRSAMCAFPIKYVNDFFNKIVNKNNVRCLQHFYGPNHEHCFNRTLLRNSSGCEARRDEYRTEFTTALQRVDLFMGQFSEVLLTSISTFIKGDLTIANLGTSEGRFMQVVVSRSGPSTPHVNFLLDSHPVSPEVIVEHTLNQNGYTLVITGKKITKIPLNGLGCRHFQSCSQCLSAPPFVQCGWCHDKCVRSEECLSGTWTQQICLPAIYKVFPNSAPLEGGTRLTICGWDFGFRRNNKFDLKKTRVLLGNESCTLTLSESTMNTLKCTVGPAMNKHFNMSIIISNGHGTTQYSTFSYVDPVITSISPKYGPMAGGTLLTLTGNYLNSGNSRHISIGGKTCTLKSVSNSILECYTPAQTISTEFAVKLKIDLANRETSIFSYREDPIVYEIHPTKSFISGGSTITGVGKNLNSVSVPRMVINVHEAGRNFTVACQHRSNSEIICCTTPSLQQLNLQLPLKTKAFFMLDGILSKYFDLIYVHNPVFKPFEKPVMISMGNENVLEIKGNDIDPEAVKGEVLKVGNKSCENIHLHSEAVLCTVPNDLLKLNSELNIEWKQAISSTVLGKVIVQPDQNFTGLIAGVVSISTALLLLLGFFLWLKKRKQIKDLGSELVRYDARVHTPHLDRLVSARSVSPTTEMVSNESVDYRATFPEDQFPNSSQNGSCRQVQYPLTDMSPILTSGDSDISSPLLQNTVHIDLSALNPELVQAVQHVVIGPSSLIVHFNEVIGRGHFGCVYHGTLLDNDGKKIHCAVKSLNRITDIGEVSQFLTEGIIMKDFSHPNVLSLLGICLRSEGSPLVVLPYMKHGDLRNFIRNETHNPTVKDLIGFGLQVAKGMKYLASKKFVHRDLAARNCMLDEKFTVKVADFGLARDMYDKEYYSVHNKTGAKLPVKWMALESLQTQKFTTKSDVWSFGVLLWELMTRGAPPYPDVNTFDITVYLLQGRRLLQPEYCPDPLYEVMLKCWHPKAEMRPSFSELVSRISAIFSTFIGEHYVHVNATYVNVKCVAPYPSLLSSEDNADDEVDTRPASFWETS
Sequence of CDK6/cyclin D2 (Q00534 whole entry, the tested form may be a part): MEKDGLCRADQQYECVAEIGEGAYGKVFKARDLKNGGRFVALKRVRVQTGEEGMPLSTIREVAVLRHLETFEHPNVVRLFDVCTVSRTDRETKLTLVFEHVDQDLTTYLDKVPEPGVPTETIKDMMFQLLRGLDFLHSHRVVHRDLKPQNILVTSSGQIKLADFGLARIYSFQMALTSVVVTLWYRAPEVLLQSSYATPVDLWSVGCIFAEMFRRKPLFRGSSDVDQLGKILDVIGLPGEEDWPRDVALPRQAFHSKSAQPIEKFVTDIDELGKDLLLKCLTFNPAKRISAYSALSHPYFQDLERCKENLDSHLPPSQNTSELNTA
Sequence of CDK6/cyclin D2 (P30279 whole entry, the tested form may be a part): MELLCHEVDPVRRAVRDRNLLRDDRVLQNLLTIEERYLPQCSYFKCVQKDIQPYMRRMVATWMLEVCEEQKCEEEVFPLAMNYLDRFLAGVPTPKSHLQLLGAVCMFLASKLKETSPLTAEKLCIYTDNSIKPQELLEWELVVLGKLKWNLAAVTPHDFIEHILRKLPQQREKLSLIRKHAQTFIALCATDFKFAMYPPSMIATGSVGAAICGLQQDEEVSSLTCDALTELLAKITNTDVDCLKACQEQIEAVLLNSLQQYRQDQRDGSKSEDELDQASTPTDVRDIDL

With `CCNc1cc(N[C@H]2CC[C@H](O)CC2)nc(Nc2ccc3c(ccn3Cc3ccccc3)c2)n1` the pIC50 [1] was < 4.30, the Activity [2] was 62.5% and the Activity [3] was 20.7%. The Activity [4] was 60.3%, the Activity [5] was 22.6% and the Activity [6] was 81%. It also gave an Activity [7] of 7.4%, an Activity [8] of 2.4% and an Activity [9] of 7.6%. For the same compound, the Activity [10] was 16.7%, the Activity [11] was 14.3% and the Activity [12] was 31.4%. It also gave an Activity [13] of 13.9%, an Activity [14] of 21.8% and an Activity [15] of 13.2%. For the same compound, the Activity [16] was 92.3%, the Activity [17] was 3.1% and the Activity [18] was 49.8%. The Activity [19] was 82.9%, the Activity [20] was 42.8% and the Activity [21] was 25.1%. The Activity [22] was “Active”, the pIC50 [23] was < 5.00 and the pIC50 [24] was < 5.00.

Reference: ChEMBL document CHEMBL5661964, “Selective in vivo and in vitro effects of a small molecule inhibitor of cyclin-dependent kinase 4” (J Natl Cancer Inst, 2001)
